TNF necrop inh = TNF-alpha cell death inhibition in Jurkat FADD-/- cells; AID 463075; 220,000 compounds, 0.068% hits; Jurkat FADD-/- TNF necroptosis rescue, ATP luminescence, 24 h; 0 = TNF only, 100 = no-TNF cells; activation (protection from cell death), % at 10 µM;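 active means activation, meaning protection from cell death, of at least 50% relative to plate controls; inactive means activation below 50%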;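 further: necroptosis triggered by 40 ng/mL TNF-alpha added together with compound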
zVAD death inh = blocks zVAD induced death of L929 cells; 220,000 compounds, 0.38% hits; L929 zVAD necroptosis rescue, ATP luminescence, 24 h; with zVAD 60 µM; AID 1377; viability rescue, % at 10 µM;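 active means activation, scaled between plate controls, above about 75%, limit read from the data; inactive means activation under that limit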;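 further: 0% = zVAD with DMSO and 100% = DMSO alone without zVAD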
Hep lipid drop = modulators of hepatic lipid droplet formation; inhibition, % at 6.5 µM; AML12 mouse hepatocytes, oleate lipid droplets, BODIPY imaging; AID 1656; 240,000 compounds, 0.4% hits;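 active means lipid droplet intensity inhibited by at least 50%, with more than 500 cells counted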
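Material: mouse AML12 hepatocyte cell line, fixed after treatment; Timing: compound with oleate, overnight; Technique: high-content imaging of BODIPY-stained droplets and DAPI nuclei; Probe or stimulus: oleate, 100 µM final; Dosing: compound at 6.5 µM only.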
Arbovirus inh = arbovirus infection inhibition; AID 1251; 200,000 compounds, 0.37% hits; arbovirus infection cell-based antiviral screen; inhibition, % at 10 µM; in the data active means inhibition above about 30%
Pf gamet viab = kills late stage P. falciparum gametocytes. 150,000 compounds, 0.065% hits. P. falciparum stage V gametocytes, ATP luminescence, 24 h. AID 743093. inhibition, % at 10.9 µM;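 active means inhibition above the mean plus 3 SD of compounds within the control limits, set per campaign, cut at about 38% in these data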;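 further: 0% = DMSO wells and 100% = medium only without gametocytes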
Hep lipid conf = hepatic lipid droplet formation inhibition, confirmed; shares compounds with Hep lipid drop; AML12 mouse hepatocytes, BODIPY lipid droplet imaging; droplets induced with 100 µM oleic acid; inhibition, % at 5.2 µM; 870 compounds, 65% hits;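 active means inhibition of lipid droplet metric at least 50%, with more than 300 cells in each of four replicates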;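 further: plate controls were DMSO with oleic acid for no effect and 5 µM Triacsin-C for full effect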
AML12 cytotox = AML12 hepatocyte cytotoxicity (counter-screen); shares compounds with Hep lipid drop; AML12 mouse hepatocytes, DAPI nuclear morphology cytotoxicity imaging; stronger effect = higher value; cells fed 100 µM oleate overnight; z-score at 5 µM; 870 compounds, 3% hits; AID 463200; in the data active means z-score above about 6.3;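 further: compound exposure lasted overnight at 37 °C before fixation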
AML12 tox ATP = AML12 hepatocyte cytotoxicity, confirmed | shares compounds with Hep lipid drop | AML12 mouse hepatocyte viability, ATP luminescence; cells loaded with 100 µM oleic acid | cytotoxicity, % at 50 µM | 530 tested, under 10 active;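 active means cytotoxicity above 50% in each of four replicates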;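 further: compound exposure lasted overnight at 37 °C before the ATP read; 0% = DMSO-treated cells and 100% = wells with no cells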
Active calls of the source: *; ? = inconclusive; / = no result given. The list is not random: actives were taken first. Their share in the collection is about 0.91%.

SMILES | TNF necrop inh | zVAD death inh | Hep lipid drop | Arbovirus inh | Pf gamet viab | Hep lipid conf | AML12 cytotox | AML12 tox ATP
C/C(=N\Nc1nc(-c2ccccc2)cs1)c1cccs1 | 0 | 2 | 52* | -17 | -4 | 96* | -1.2 | 28
CCCCCCn1c(N2CCN(c3ccccc3)CC2)nc2c1c(=O)[nH]c(=O)n2C | -3 | 0 | 58* | -3 | / | 93* | -1.2 | -11
Cc1ccc(CNC(=O)c2ccc(N3CCC4(CC3)CC(c3ccccc3)=NO4)c([N+](=O)[O-])c2)cc1 | / | / | 13 | / | 23 | / | / | /
COc1ccc(C(C(=O)NC2CCCC2)N(CCC(C)C)C(=O)CCC(=O)Nc2cc(C)on2)cc1 (configuration not stated) | / | / | 62* | / | / | 81* | -0.13 | 5
COc1cc2c(-c3ccccc3)c(C)oc2cc1/C=N/NC(N)=S | / | / | / | / | 13 | / | / | /
Cc1ccc(CCN2C(=O)c3ccccc3C2C(=O)NCc2cccnc2)cc1 (configuration not stated) | -1 | 0 | 2 | 15 | -29 | / | / | /
CCC(CC)c1nn2c(N)c(/C=C3\C=Nc4ccccc43)c(=O)nc2s1 | 0 | 2 | 7 | / | -24 | / | / | /
CCOc1ccc(CCNC(=O)COC(=O)c2cc(OC)cc(OC)c2)cc1OCC | 1 | 6 | 61* | -1 | -11 | 94* | -0.87 | 7
O=C(O)CC/C(=C\c1ccccc1[N+](=O)[O-])c1nc2ccccc2s1 | 0 | 16 | -4 | 11 | 6 | / | / | /
CCOc1ccc(C(=O)Nc2ccc(NC(=S)NC(=O)CC)cc2)cc1Cl | -1 | 0 | 50* | 2 | 12 | 102* | 0.14 | 7
Cc1ccc(CNC(=O)CCCn2nc(C)n3ccnc3c2=O)cc1 | / | / | 1 | / | / | / | / | /
COc1ccc(NC(=O)Nc2cccc3ccccc23)c(OC)c1 | / | / | 56* | / | / | 83* | -0.24 | 9
O=C(CCNC(=O)C1CCN(S(=O)(=O)c2ccccc2)CC1)NCCc1ccc(Cl)cc1 | / | / | 11 | / | / | / | / | /
C[C@H](NC(=O)N1CCn2c1nc1ccccc12)C(=O)NCc1ccc2c(c1)OCO2 | / | / | 3 | / | / | / | / | /
O=C1N/C(=C/c2ccc(N3CCOCC3)o2)C(=O)N1c1cccc(Cl)c1 | -2 | 0 | -15 | -1 | 1 | / | / | /
COC(=O)CCN(c1ccccc1)S(=O)(=O)c1cc(-c2cc(C)no2)ccc1OC | / | / | -17 | / | / | / | / | /
CC(C)CCNC(=O)c1ccc2c(c1)N(C)C(=O)c1ccccc1S2 | / | / | 87* | / | / | 87* | 0.81 | /
CCn1cc(CCCC(=O)NCc2cccc(OC)c2)c2ccccc21 | / | / | 80* | / | / | 88* | -0.14 | 7
O=[N+]([O-])c1ccccc1N/N=C\c1ccccc1Cl | -6 | 0 | 59* | -1 | -2 | 34 | 0.24 | /
CCC1=Nc2cc(C(=O)NCCCN3CCN(C)CC3)ccc2Sc2ccccc21 | / | / | -14 | / | / | / | / | /
CCc1ccc(Nc2n[n+](C)c(-c3ccncc3)s2)cc1 | / | / | -2 | / | 24 | / | / | /
CCOc1ccc2cc(S(=O)(=O)N3CCCCC3)ccc2c1 | / | / | -1 | / | / | / | / | /
COc1ccc(C(=O)OCC(=O)NC(C)CCc2ccccc2)cc1OC (configuration not stated) | / | / | 62* | / | / | 72* | -0.53 | 7
COc1ccc(C2SCCN2C(=O)c2ccc([N+](=O)[O-])cc2)cc1 (configuration not stated) | 7 | 1 | -13 | 1 | 1 | / | / | /
O=C1c2ccccc2C2=Nc3ccccc3SC(c3cccc(F)c3)C12 (configuration not stated) | -5 | 1 | 66* | -23 | 20 | 65 | 8.8* | /
SMILES | TNF necrop inh | zVAD death inh | Hep lipid drop | Arbovirus inh | Pf gamet viab | Hep lipid conf | AML12 cytotox | AML12 tox ATP
CCOC(=O)/C(C(=O)Nc1ccccc1Cl)=C1/NC(C)(C)Cc2ccccc21 | 0 | 0 | 53* | -3 | -5 | 32 | 0.35 | /
O=C(CN1CCC(C(=O)c2ccc3c(c2)OCCO3)CC1)Nc1ccccc1C(F)(F)F | / | / | -18 | / | / | / | / | /
CC[C@H](C)[C@@H](NC(=O)O[C@@H]1C(=O)c2cc(OC)ccc2O[C@H]1c1ccc(OC)c(Br)c1)C(=O)OC | -1 | 4 | -9 | -1 | / | / | / | /
COc1ccc(Cl)cc1NC(=O)c1ccco1 | -3 | 0 | -1 | 0 | -9 | / | / | /
COc1ccccc1N1N=C(c2ccc([N+](=O)[O-])cc2)CC1c1ccccc1 (configuration not stated) | / | / | 67* | / | 22 | 110* | -0.96 | 9
CN1CCN(c2cc(=O)n(C3CCCCC3)c(=O)[nH]2)CC1 | 0 | -1 | -24 | 12 | / | / | / | /
CCOc1ccc(-c2csc(NNC3=NCCCCC3)n2)cc1 | -2 | 0 | 84* | -13 | / | 111* | -0.65 | 15
Cc1ccc(-c2nnn(CC(=O)N(CC(=O)NC3CCCC3)c3ccccc3F)n2)o1 | / | / | -33 | / | / | / | / | /
CC(C)Cc1nnc(NC(=O)CCC(=O)N2CCN(c3ccc(Cl)cc3)CC2)s1 | / | / | 3 | / | / | / | / | /
CCOc1ccc(Cl)cc1CNCCCSc1ncccn1 | / | / | -10 | / | / | / | / | /
O=C(Cc1cccc2ccccc12)Nc1nc(-c2cccc([N+](=O)[O-])c2)cs1 | 1 | 1 | 68* | 0 | 5 | 100* | -1 | 31
CCC(=O)Nc1ccc(C(=O)NNC(=O)Cc2ccccc2)cc1 | 1 | 1 | ? | 4 | -10 | / | / | /
CCCCCCCNC(=O)C1(CC2CC(c3ccc(Cl)cc3)=NO2)CCN(C(=O)c2cc(OCC)c(OCC)c(OCC)c2)CC1 (configuration not stated) | / | / | 50* | / | 2 | 90* | -1.7 | -3
CCCOc1ccc(C(=O)OCC(=O)NCCc2ccc(OCC)c(OCC)c2)cc1OC | / | / | 88* | / | / | 110* | -0.66 | 8
Cc1cc(NC(=O)OC2CCCCC2)ccc1[N+](=O)[O-] | / | / | 2 | / | / | / | / | /
Cc1ccc(CNC(=O)c2ccc(N3CCC4(CC3)CC(c3ccccc3)=NO4)c(NC(=O)c3ccc(Br)cc3)c2)cc1 | / | / | 73* | / | / | 104* | 0.66 | -1
CCCCCn1c(=O)[nH]c2cc(C(=O)NCCCN(C)Cc3ccccc3)ccc2c1=O | 0 | 1 | 7 | -32 | 21 | / | / | /
CCOc1ccc(CCNC(=O)COC(=O)/C=C/c2ccc(OC)c(OC)c2)cc1OCC | / | / | 94* | / | / | 109* | -0.73 | 7
Cc1ccc(CNC(=O)c2ccc(N3CCC4(CC3)CC(c3ccccc3)=NO4)c(N)c2)cc1 | / | / | 52* | / | / | 89* | -0.92 | 20
